Assay results: ChEMBL document CHEMBL1177802, “Novel semicarbazones based 2,5-disubstituted-1,3,4-oxadiazoles: one more step towards establishing four binding site pharmacophoric model hypothesis for anticonvulsant activity” (Bioorg Med Chem Lett, 2010)
The source made the active and inactive calls.

Experiments:
Mus musculus [1] = assay: Anticonvulsant activity against maximal electroshock-induced seizures in Swiss albino mouse at 300 mg/kg, ip after 4 hrs; assay type: functional, organism-based; parameters: dose 300 mg/kg
How it was run: (§1)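 Mice; compounds given ip at 30, 100 and 300 mg/kg and tested in the maximal electroshock seizure model at 0.5 and 4.0 h after dosing. Read-out is the minimal dose giving protection in half or more of the animals. Absence of activity is judged at the 300 mg/kg maximum.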

Mus musculus [2] = assay: Neurotoxicity in Swiss albino mouse at 300 mg/kg, ip after 0.5 hrs; assay type: toxicity, organism-based; parameters: dose 300 mg/kg, route intraperitoneal; conditions: in vivo
How it was run: (§2)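 Acute neurotoxicity by rotorod test in mice given 30, 100 and 300 mg/kg ip, assessed 0.5 and 4.0 h after dosing. Reported as the minimal dose producing the effect in half or more of the animals. Absence of activity is judged at the 300 mg/kg maximum.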

Mus musculus [3] = assay: Anticonvulsant activity against maximal electroshock-induced seizures in ip dosed Swiss albino mouse assessed as minimum effective dose after 0.5 hrs; assay type: functional; conditions: read-out: MED; how it was run: as §1
Rattus norvegicus [4] = assay: Anticonvulsant activity against subcutaneous strychnine-induced seizures in Wistar rat at 300 mg/kg, ip after 4 hrs; assay type: functional, organism-based; parameters: dose 300 mg/kg
How it was run: (§3)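 Rats; subcutaneous strychnine-induced seizure model with compounds given intraperitoneally at 30, 100 and 300 mg/kg. Activity is checked at 0.5 h and 4.0 h and recorded as the minimal dose active in at least half of the animals. Absence of activity is judged at the 300 mg/kg maximum.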

Rattus norvegicus [5] = assay: Anticonvulsant activity against subcutaneous strychnine-induced seizures in ip dosed Wistar rat assessed as minimum effective dose after 0.5 hrs; assay type: functional; conditions: read-out: MED
How it was run: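 Rats given 30, 100 or 300 mg/kg ip and challenged with subcutaneous strychnine. Protection was read at 0.5 and 4.0 h after dosing. The value is the minimal dose that gave activity in half or more of the animals; no activity at 300 mg/kg was the highest-dose cut-off.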

Mus musculus [6] = assay: Neurotoxicity in Swiss albino mouse at 300 mg/kg, ip after 4 hrs; assay type: toxicity, organism-based; parameters: dose 300 mg/kg, route intraperitoneal; conditions: in vivo; how it was run: as §2
Mus musculus [7] = assay: Anticonvulsant activity against subcutaneous pentylenetetrazole-induced seizures in ip dosed Swiss albino mouse assessed as minimum effective dose after 0.5 hrs; assay type: functional; conditions: read-out: MED
How it was run: (§4)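 Mice; subcutaneous pentylenetetrazole seizure screen after ip dosing at 30, 100 and 300 mg/kg, read 0.5 and 4.0 h post-dose. Scored as the lowest dose protecting at least half of the animals. Absence of activity is judged at the 300 mg/kg maximum.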

Mus musculus [8] = assay: Anticonvulsant activity against subcutaneous pentylenetetrazole-induced seizures in Swiss albino mouse at 300 mg/kg, ip after 4 hrs; assay type: functional, organism-based; parameters: dose 300 mg/kg; how it was run: as §4
Mus musculus [9] = assay: Anticonvulsant activity against maximal electroshock-induced seizures in ip dosed Swiss albino mouse assessed as minimum effective dose after 4 hrs; assay type: functional; conditions: read-out: MED; how it was run: as §1
Mus musculus [10] = assay: Anticonvulsant activity against subcutaneous pentylenetetrazole-induced seizures in ip dosed Swiss albino mouse assessed as minimum effective dose after 4 hrs; assay type: functional; conditions: read-out: MED; how it was run: as §4
Rattus norvegicus [11] = assay: Anticonvulsant activity against subcutaneous strychnine-induced seizures in ip dosed Wistar rat assessed as minimum effective dose after 4 hrs; assay type: functional; conditions: read-out: MED; how it was run: as §3
Mus musculus [12] = assay: Anticonvulsant activity against subcutaneous pentylenetetrazole-induced seizures in Swiss albino mouse at 300 mg/kg, ip after 0.5 hrs; assay type: functional, organism-based; parameters: dose 300 mg/kg; how it was run: as §4
Rattus norvegicus [13] = assay: Anticonvulsant activity against subcutaneous strychnine-induced seizures in Wistar rat at 300 mg/kg, ip after 0.5 hrs; assay type: functional, organism-based; parameters: dose 300 mg/kg; how it was run: as §3
Mus musculus [14] = assay: Anticonvulsant activity against maximal electroshock-induced seizures in Swiss albino mouse at 300 mg/kg, ip after 0.5 hrs; assay type: functional, organism-based; parameters: dose 300 mg/kg; how it was run: as §1
Mus musculus [15] = assay: Neurotoxicity in ip dosed Swiss albino mouse assessed as minimum dose required to cause toxicity after 4 hrs; assay type: organism-based; conditions: in vivo; how it was run: as §2
Mus musculus [16] = assay: Neurotoxicity in ip dosed Swiss albino mouse assessed as minimum dose required to cause toxicity after 0.5 hrs; assay type: organism-based; conditions: in vivo; how it was run: as §2

Row | SMILES | MED (Mus musculus [1]) | Activity (Mus musculus [2]) | minimal effective dose (Mus musculus [3]) [mg/kg] | MED (Rattus norvegicus [4]) | minimal effective dose (Rattus norvegicus [5]) [mg/kg] | Activity (Mus musculus [6]) | minimal effective dose (Mus musculus [7]) [mg/kg] | MED (Mus musculus [8]) | minimal effective dose (Mus musculus [9]) [mg/kg] | minimal effective dose (Mus musculus [10]) [mg/kg] | minimal effective dose (Rattus norvegicus [11]) [mg/kg] | MED (Mus musculus [12]) | MED (Rattus norvegicus [13]) | MED (Mus musculus [14]) | Activity (Mus musculus [15]) [mg/kg] | Activity (Mus musculus [16]) [mg/kg]
1 | CCCC(CCC)C(=O)[O-].[Na+] [VALPROATE SODIUM] | inactive | Non-toxic | 300 | inactive | 300 | Non-toxic | 300 | inactive |  |  |  |  |  |  |  | 
2 | C/C(=N/NC(=O)Nc1nnc(COc2ccc3ccccc3c2)o1)c1ccc(N)cc1 |  | Non-toxic |  |  |  | Non-toxic |  |  | 300 | 300 | 300 | inactive | inactive | inactive |  | 
3 | C/C(=N/NC(=O)Nc1nnc(COc2ccc3ccccc3c2)o1)c1ccc(O)cc1 |  | Non-toxic | 100 | inactive |  |  |  | inactive | 300 |  |  | inactive | inactive |  | 300 | 
4 | COc1ccc(/C=N\NC(=O)Nc2nnc(COc3ccc4ccccc4c3)o2)cc1 | inactive | Non-toxic |  | inactive |  | Non-toxic |  |  |  | 300 |  | inactive | inactive | inactive |  | 
5 | C/C(=N/NC(=O)Nc1nnc(COc2ccc3ccccc3c2)o1)c1ccc(Cl)cc1 | inactive | Non-toxic |  | inactive |  | Non-toxic |  |  |  | 300 |  | inactive | inactive | inactive |  | 
6 | O=C1NC(=O)C(c2ccccc2)(c2ccccc2)N1 [PHENYTOIN] |  |  | 30 |  |  |  |  | inactive | 30 |  | 100 | inactive | inactive |  | 100 | 100
7 | COc1ccc(/C(=N\NC(=O)Nc2nnc(COc3ccc4ccccc4c3)o2)c2ccccc2)cc1 |  | Non-toxic |  | inactive |  |  |  | inactive | 300 |  |  | inactive | inactive | inactive | 300 | 
8 | Cc1ccc(/C=N\NC(=O)Nc2nnc(COc3ccc4ccccc4c3)o2)cc1 |  | Non-toxic |  | inactive |  | Non-toxic |  | inactive | 300 |  |  | inactive | inactive | inactive |  | 
9 | O=C(N/N=C\c1ccc([N+](=O)[O-])cc1)Nc1nnc(COc2ccc3ccccc3c2)o1 | inactive | Non-toxic | 300 |  |  |  |  | inactive |  |  | 300 | inactive | inactive |  | 300 | 
10 | COc1cc(/C=N\NC(=O)Nc2nnc(COc3ccc4ccccc4c3)o2)ccc1O | inactive |  |  |  |  | Non-toxic |  | inactive |  |  | 300 | inactive | inactive | inactive |  | 300
11 | CCC1(C)CC(=O)NC1=O (centres undefined) [ETHOSUXIMIDE] | inactive | Non-toxic |  | inactive | 300 | Non-toxic | 100 |  |  | 300 |  |  |  | inactive |  | 
12 | O=C(N/N=C\c1cccc(O)c1)Nc1nnc(COc2ccc3ccccc3c2)o1 |  | Non-toxic |  | inactive |  |  |  |  | 300 | 300 |  | inactive | inactive | inactive | 300 | 
13 | O=C(N/N=C\c1ccccc1)Nc1nnc(COc2ccc3ccccc3c2)o1 |  | Non-toxic |  | inactive |  |  |  | inactive | 300 |  |  | inactive | inactive | inactive | 300 | 
14 | CN(C)c1ccc(/C=N\NC(=O)Nc2nnc(COc3ccc4ccccc4c3)o2)cc1 |  | Non-toxic | 100 | inactive |  |  |  | inactive | 300 |  |  | inactive | inactive |  | 300 | 
15 | O=C(NN=C(c1ccccc1)c1ccccc1)Nc1nnc(COc2ccc3ccccc3c2)o1 |  |  |  | inactive |  | Non-toxic |  | inactive | 300 |  |  | inactive | inactive | inactive |  | 300
16 | NC(=O)N1c2ccccc2C=Cc2ccccc21 [CARBAMAZEPINE] |  |  | 30 | inactive |  |  | 100 |  | 100 | 300 |  |  | inactive |  | 300 | 100
17 | C/C(=N/NC(=O)Nc1nnc(COc2ccc3ccccc3c2)o1)c1ccc(C)cc1 | inactive |  |  | inactive |  | Non-toxic | 300 | inactive |  |  |  |  | inactive | inactive |  | 300
18 | O=C(N/N=C\c1ccc(Cl)cc1)Nc1nnc(COc2ccc3ccccc3c2)o1 | inactive |  |  | inactive |  | Non-toxic |  | inactive |  |  |  | inactive | inactive | inactive |  | 300
